Values joined by “and” are separate entries in the source; they are usually repeats but may differ in a detail not shown here. Equal entries are not always repeated. Where two headings read alike, the source gives them in different places.
Key:
Assay type in all cases: biochemical
AChE = AChE (Electrophorus electricus, UniProt O42275); assay: biochemical
hCA I = hCA I (Homo sapiens, UniProt P00915); assay: hCA I esterase activity inhibition assay; details: for fold increase of hCA I inhibition relative to complex 2: ratio of Ki values, versus complex 2
Chain of hCA I (P00915 whole entry): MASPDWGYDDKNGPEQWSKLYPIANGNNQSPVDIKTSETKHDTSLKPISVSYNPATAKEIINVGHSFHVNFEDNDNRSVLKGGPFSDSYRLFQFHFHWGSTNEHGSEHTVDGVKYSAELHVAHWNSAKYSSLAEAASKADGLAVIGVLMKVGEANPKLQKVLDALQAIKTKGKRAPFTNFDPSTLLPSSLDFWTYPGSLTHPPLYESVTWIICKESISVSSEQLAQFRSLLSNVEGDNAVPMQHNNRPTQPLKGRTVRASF

hCA II = hCA II (Homo sapiens, UniProt P00918); assay: hCA II esterase activity inhibition assay
How it was run: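 hCA II purified from expired human erythrocytes by Sepharose-4B-L-tyrosine-sulfanilamide affinity chromatography; purity checked by SDS-PAGE; protein quantified against a bovine serum albumin standard. Esterase activity followed spectrophotometrically as p-nitrophenylacetate hydrolysis to p-nitrophenolate, absorbance change at 348 nm over 3 min at 25 °C. Inhibitor and substrate concentrations varied; IC50 and Ki derived, inhibition type from Lineweaver-Burk plots.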

[1] = read-out: Ki hCA I, Lineweaver-Burk, hCA I from human erythrocytes
[2] = read-out: Ki hCA II, Lineweaver-Burk, hCA II from human erythrocytes

Chain of AChE (O42275 24-633): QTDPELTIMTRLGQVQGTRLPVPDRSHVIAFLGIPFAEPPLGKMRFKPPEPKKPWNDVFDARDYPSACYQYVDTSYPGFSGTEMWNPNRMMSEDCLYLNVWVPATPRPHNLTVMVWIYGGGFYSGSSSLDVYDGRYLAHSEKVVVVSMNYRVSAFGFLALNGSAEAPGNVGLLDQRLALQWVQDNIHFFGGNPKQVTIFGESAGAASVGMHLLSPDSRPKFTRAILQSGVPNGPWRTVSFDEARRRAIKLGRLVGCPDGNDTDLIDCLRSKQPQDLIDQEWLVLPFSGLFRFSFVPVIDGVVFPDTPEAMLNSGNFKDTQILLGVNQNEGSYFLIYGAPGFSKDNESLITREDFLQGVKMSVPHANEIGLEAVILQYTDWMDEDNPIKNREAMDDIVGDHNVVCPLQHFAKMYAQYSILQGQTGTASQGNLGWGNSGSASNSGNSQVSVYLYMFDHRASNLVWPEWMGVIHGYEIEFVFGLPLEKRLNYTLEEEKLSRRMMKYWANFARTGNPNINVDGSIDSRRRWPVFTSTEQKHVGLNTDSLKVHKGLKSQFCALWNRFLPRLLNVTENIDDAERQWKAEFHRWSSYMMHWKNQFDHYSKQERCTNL

| Molecule | fold increase of hCA I inhibition relative to complex 2 (hCA I) [fold] | Ki (hCA I; [1]) [µM] | Ki (hCA II; [2]) | also measured |
| --- | --- | --- | --- | --- |
| c1ccc(Cn2c[n+](Cc3ccccc3)c3ccccc32)cc1 [Compound 1, 1,3-dibenzylbenzimidazolium chloride] |  |  |  | IC50 (AChE): 0.0866 µM; Ki (AChE): 0.064 µM and 0.0641 µM; IC50 (hCA I): 0.116 µM; Ki (hCA I): 0.0685 ± 0.0115 µM; IC50 (hCA II): 0.0693 µM; Ki (hCA II): 0.0493 ± 0.0065 µM |
| dibromo[1,3-dibenzylbenzimidazol-2-ylidene]-2-aminopyridinepalladium(II) [Complex 4] | 2.83 | 0.0181 ± 0.003 | 0.0197 ± 0.0019 µM |  |
| dibromo[1,3-dibenzylbenzimidazol-2-ylidene]-3-chloropyridinepalladium(II) [Complex 3] | 2.83 | 0.01 ± 0.0014 | 0.0077 ± 0.0006 µM |  |
| dibromo[1,3-dibenzylbenzimidazol-2-ylidene]morpholinepalladium(II) [Complex 6] |  | 0.0169 ± 0.0003 | 0.012 µM and 0.0121 µM |  |
| dibromo[1,3-dibenzylbenzimidazol-2-ylidene]pyridinepalladium(II) [Complex 2] |  | 0.0284 ± 0.0012 | 0.0083 ± 0.0018 µM | fold more effective AChE inhibition than donepezil (AChE): 1.49 fold; fold more effective AChE inhibition than tacrine (AChE): 1.76 fold |
| dibromo[1,3-dibenzylbenzimidazol-2-ylidene]triphenylphosphine palladium(II) [Complex 5] |  | 0.0403 ± 0.002 | 0.015 µM and 0.0153 µM | Ki (AChE; read-out: Ki AChE, Lineweaver-Burk, AChE from Electrophorus electricus): 0.0231 ± 0.0026 µM |
